Assay results pooled from the literature.
Protocols differ between the studies behind these lines.
Target: Calcium/calmodulin-dependent protein kinase type II subunit alpha (CAMK2A, Homo sapiens, UniProt Q9UQM7)

Compound | test | conditions | remaining binding
C=CC(=O)N1CCC(C(=O)NCC(=O)N2CCN(c3nc(-c4cnc(N)nc4C(F)F)nc(N4CCOCC4)n3)CC2)CC1 | binding, competition with immobilised ligand | 1 µM | 96%
CNC(=O)[C@@H]1CC[C@@H](n2c(-c3ccc4cnccc4c3)nc3ccc(C(=O)NCc4cccc(C(N)=O)c4)cc32)C1 | binding, competition with immobilised ligand | 1 µM | 100%
CS(=O)(=O)NCC[C@H](NC(=O)c1cncc2c1cnn2-c1ccc(F)cc1)c1ccnc(S(C)(=O)=O)c1 | cell-free assay, competition with immobilised ligand | 1 µM | 100%
O=C(Nc1c[nH]nc1C(=O)NC1CCNCC1)c1cc(F)cc(F)c1 | binding, competition with immobilised ligand | 1 µM | 100%
Nc1ncc2c(n1)-c1c([nH]c3ccc(C#CC4CC4)cc13)CCCC2 | binding, competition with immobilised ligand | 1 µM | 100%
C[C@@H](c1ccc(-n2cnc3c(N)ncnc32)cc1)N1CCc2nn(C)c(Cc3ccccc3)c2C1=O | binding, competition with immobilised ligand | 0.1 µM | 91%
N#CC1(c2ccccn2)CCN(Cc2cc(C(=O)N3CCCC3)c(=O)n3ccccc23)CC1 | cell-free assay, competition with immobilised ligand | 1 µM | 84%
O=C(c1ccc(Nc2nccc(-c3cc4ccccc4s3)n2)cc1)N1CCC(N2CCCC2)CC1 | binding, competition with immobilised ligand | 1 µM | 95%
CN(C)c1nccc(-c2cnn3ncccc23)n1 | binding | 1 µM | 62%
FC(F)(F)c1ccc2c(c1)nc(-c1cccnc1)n2C1CC1 | cell-free assay, competition with immobilised ligand | 1 µM | 88%
CN(C)c1nccc(-c2cnc3ncccn23)n1 | binding | 1 µM | 92%
O=C(N1CCS(=O)(=O)CC1)N1C[C@H](c2ccc(OC(F)(F)F)cc2)C[C@H](c2nc(C3CC3)no2)C1 | cell-free assay, competition with immobilised ligand | 1 µM | 100%
N[C@@H]1CCN(c2nccc(-c3cnn4ncccc34)n2)C1 | binding | 1 µM | 100%
O=C(NCCCN1CCOCC1)c1ccc(Nc2ncc(Cl)c(-c3ccc(Cl)s3)n2)cc1 | binding, competition with immobilised ligand | 1 µM | 91%
c1cnn2ncc(-c3ccnc(N4CCC45COC5)n3)c2c1 | binding | 1 µM | 76%
CC(=O)C1=C(C)N(c2cccc(C(F)(F)F)c2)C(=O)N[C@@H]1c1ccc(C#N)nc1 | cell-free assay, competition with immobilised ligand | 1 µM | 92.5%
CN(C)c1ncc(F)c(-c2cnn3ncccc23)n1 | binding | 1 µM | 63%
O=C(NCCCN1CCOCC1)c1ccc(Nc2nccc(-c3cc4ccccc4s3)n2)cc1 | binding, competition with immobilised ligand | 1 µM | 68%
Cc1cnn2ncc(-c3ccnc(N(C)C)n3)c2c1 | binding | 1 µM | 86%
Cn1nc(C(=O)NCc2ccc(C(=O)O)cc2)cc1-c1ccc2[nH]ccc2c1 | cell-free assay, competition with immobilised ligand | 0.1 µM | 79%
CCN1CCN(Cc2ccc(C(=O)Nc3ccc(C)c(Oc4ccc5c(c4)CC(=O)N5)c3)cc2C(F)(F)F)CC1 | binding, competition with immobilised ligand | 1 µM | 100%
C[C@@H]1CCN(c2nccc(-c3cnn4ncccc34)n2)C1 | binding | 1 µM | 80%
